# ChEMBL document CHEMBL3046492, “Synthesis, insecticidal, and acaricidal activities of novel 2-aryl-pyrrole derivatives containing ester groups” (2008)
# Tests used:
# Assay type in all cases: functional
# Tetranychus cinnabarinus [1] = experiment: Acaricidal activity against adult Tetranychus cinnabarinus (carmine spider mite) in sieva bean plants assessed as mortality at 200 mg/kg treated for 3 secs measured after 2 days; details: 48 h
# Tetranychus cinnabarinus [2] = experiment: Acaricidal activity against adult Tetranychus cinnabarinus (carmine spider mite) in sieva bean plants assessed as mortality at 50 mg/kg treated for 3 secs measured after 2 days; details: 48 h
# Culex pipiens pallens [3] = experiment: Insecticidal activity against fourth-instar larval stage of Culex pipiens pallens (mosquito) assessed as mortality at 0.50 mg/kg at 25 +/-1 degC after 2 days; details: 48 h
# How it was run: (§1)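 Test solutions were prepared by adding 1 mL of each concentrated dilution to 99 mL water. Bioassays were run at 25 ± 1 °C on laboratory-reared insects.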
# Culex pipiens pallens [4] = experiment: Insecticidal activity against fourth-instar larval stage of Culex pipiens pallens (mosquito) assessed as mortality at 0.25 mg/kg at 25 +/-1 degC after 2 days; details: 48 h; how it was run: as §1
# Mythimna separata [5] = experiment: Insecticidal activity against fourth-instar larval stage of Mythimna separata (Oriental armyworm) in compound pretreated corn leaves assessed as mortality at 10 mg/kg at 25 +/-1 degC measured after 2 days
# Mythimna separata [6] = experiment: Insecticidal activity against fourth-instar larval stage of Mythimna separata (Oriental armyworm) in compound pretreated corn leaves assessed as mortality at 20 mg/kg at 25 +/-1 degC measured after 2 days
# Mythimna separata [7] = experiment: Insecticidal activity against fourth-instar larval stage of Mythimna separata (Oriental armyworm) in compound pretreated corn leaves assessed as mortality at 5 mg/kg at 25 +/-1 degC measured after 2 days
# Tetranychus cinnabarinus [8] = experiment: Acaricidal activity against adult Tetranychus cinnabarinus (carmine spider mite) in sieva bean plants assessed as mortality at 100 mg/kg treated for 3 secs measured after 2 days; details: 48 h
# Culex pipiens pallens [9] = experiment: Insecticidal activity against fourth-instar larval stage of Culex pipiens pallens (mosquito) assessed as mortality at 0.10 mg/kg at 25 +/-1 degC after 2 days; details: 48 h; how it was run: as §1
SMILES,mortality at 200 mg/kg (Tetranychus cinnabarinus [1]) [%],mortality at 50 mg/kg (Tetranychus cinnabarinus [2]) [%],mortality at 0.5 mg/kg (Culex pipiens pallens [3]) [%],mortality at 0.25 mg/kg (Culex pipiens pallens [4]) [%],mortality at 10 mg/kg (Mythimna separata [5]) [%],mortality at 20 mg/kg (Mythimna separata [6]) [%],mortality at 5 mg/kg (Mythimna separata [7]) [%],mortality at 100 mg/kg (Tetranychus cinnabarinus [8]) [%],mortality at 0.1 mg/kg (Culex pipiens pallens [9]) [%]
N#Cc1c(Br)c(C(F)(F)F)n(COC(=O)c2ccccc2Cl)c1-c1ccc(Cl)cc1,99,93,100,100,35,100,0,95,100
N#Cc1c(Br)c(C(F)(F)F)n(COC(=O)c2cc([N+](=O)[O-])cc([N+](=O)[O-])c2)c1-c1ccc(Cl)cc1,0,,100,100,0,100,0,,100
N#Cc1c(Br)c(C(F)(F)F)n(COC(=O)C(=O)c2ccccc2)c1-c1ccc(Cl)cc1,100,79,,,60,100,0,88,
CC(Oc1ccc(Cl)cc1)C(=O)OCn1c(-c2ccc(Cl)cc2)c(C#N)c(Br)c1C(F)(F)F (stereo not drawn),98,94,100,100,80,100,0,95,100
N#Cc1c(Br)c(C(F)(F)F)n(COC(=O)c2ccccc2[N+](=O)[O-])c1-c1ccc(Cl)cc1,0,,100,20,100,100,20,,10
N#Cc1c(Br)c(C(F)(F)F)n(COC(=O)c2cccc([N+](=O)[O-])c2)c1-c1ccc(Cl)cc1,98,90,80,40,0,100,0,94,30
COc1ccc(C(=O)OCn2c(-c3ccc(Cl)cc3)c(C#N)c(Br)c2C(F)(F)F)cc1,0,,70,30,90,100,0,,20
CC(C)C(=O)OCn1c(-c2ccc(Cl)cc2)c(C#N)c(Br)c1C(F)(F)F,100,100,,,100,100,0,100,
CC(Oc1cccc([N+](=O)[O-])c1)C(=O)OCn1c(-c2ccc(Cl)cc2)c(C#N)c(Br)c1C(F)(F)F (stereo not drawn),0,,100,100,85,100,0,,90
CC(=O)OCn1c(-c2ccc(Cl)cc2)c(C#N)c(Br)c1C(F)(F)F,0,,100,100,90,100,0,,100
N#Cc1c(Br)c(C(F)(F)F)n(COC(=O)c2ccccc2N)c1-c1ccc(Cl)cc1,0,,100,100,0,10,0,,100
N#Cc1c(Br)c(C(F)(F)F)n(COC(=O)c2ccc(N)cc2)c1-c1ccc(Cl)cc1,0,,100,10,0,40,0,,10
